This is an account of results in ChEMBL document CHEMBL5614435.

Common to all, as to assay type: functional
In test [1] the target is Amyloid-beta precursor protein (Homo sapiens) (UniProt P05067). The test can be described thus: Amyloid aggregation property at high concentration over 3 days by thioflavin-T fluorescence assay. Conditions: time 3.0 day. Summed up:
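Peptide was dissolved in water at pH 4.2–4.5 or 7.2–7.4, filtered and centrifuged to leave monomers. ThT and NaCl were added to give 1 or 5 mg/mL peptide final. Plates were sealed and read at 37 °C with orbital shaking for 3 days (ex 445 nm/em 490 nm, bottom read). Triplicates, with peptide-free ThT background subtracted; mean and SD were reported.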

Test [2] has the same target. Kind of test: Amyloid aggregation property at high concentration by CD spectroscopy. The procedure, abridged:
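Far-UV CD (185–260 nm, spectra truncated at 195 nm) in a 1.0 mm cuvette. Samples were 200–300 μM peptide with 150 mM NaCl at pH 4.5 or 7.4, kept at 37 °C and shaken at 500 rpm between acquisitions. Each spectrum is the average of 3 scans at 50 nm/min, solvent-subtracted, Savitzky–Golay smoothed, and expressed as mean residue molar ellipticity.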

The target is the same in test [3]. The test can be described thus: Amyloid aggregation property at high concentration by atomic force microscopy analysis. Summed up:
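AFM in dynamic mode on 10 μL aliquots taken at the endpoint of the agitated aggregation samples: ThT samples (37 °C, pH ~4.5 or ~7.4) after 3 days and CD samples (200–300 μM, 150 mM NaCl) after 2 weeks.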

For another test, the system named is INS-1E. The test can be described thus: Induction of insulin secretion in rat INS-1E cells assessed as median fold increase at 20 nM pretreated with glucose for 30 mins followed by KRBH washout for 30 mins and subsequent glucose and compound addition for another 30 mins by ELISA. For orientation: ELISA stands for enzyme-linked immunosorbent assay.

SMILES strings stand for the structures. Active and inactive are the calls of the source. The rule behind the calls is not given here. Bridge positions count the residues as written; N and C are the ends. Peptide text beside a SMILES is read from it.

Amyloid-beta precursor protein (Homo sapiens), sequence (P05067 whole entry): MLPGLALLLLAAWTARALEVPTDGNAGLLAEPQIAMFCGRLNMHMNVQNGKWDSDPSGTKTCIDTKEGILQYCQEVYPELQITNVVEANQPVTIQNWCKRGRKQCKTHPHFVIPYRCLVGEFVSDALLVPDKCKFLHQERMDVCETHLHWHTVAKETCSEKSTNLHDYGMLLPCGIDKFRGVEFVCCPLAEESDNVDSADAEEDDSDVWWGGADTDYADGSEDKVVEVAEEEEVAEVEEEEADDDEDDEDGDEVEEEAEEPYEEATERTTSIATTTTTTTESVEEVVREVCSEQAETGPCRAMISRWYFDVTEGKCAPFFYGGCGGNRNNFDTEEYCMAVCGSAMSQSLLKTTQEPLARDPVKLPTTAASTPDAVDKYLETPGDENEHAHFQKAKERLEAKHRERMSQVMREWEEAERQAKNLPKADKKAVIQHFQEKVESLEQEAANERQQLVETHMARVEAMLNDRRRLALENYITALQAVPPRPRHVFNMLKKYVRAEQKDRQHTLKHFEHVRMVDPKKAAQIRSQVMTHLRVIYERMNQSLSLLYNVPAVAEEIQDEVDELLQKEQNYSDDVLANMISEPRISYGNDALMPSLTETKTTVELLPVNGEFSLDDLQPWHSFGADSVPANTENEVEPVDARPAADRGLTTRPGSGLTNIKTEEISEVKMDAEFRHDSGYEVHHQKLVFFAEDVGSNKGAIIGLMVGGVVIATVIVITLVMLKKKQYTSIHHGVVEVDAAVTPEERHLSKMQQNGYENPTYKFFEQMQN

For the compound `CC[C@H](C)[C@H](NC(=O)[C@H](Cc1ccc(O)cc1)NC(=O)[C@H](CC(C)C)NC(=O)[C@H](CCCNC(=N)N)NC(=O)[C@@H](NC(=O)[C@H](C)NC(=O)[C@H](CCC(=O)O)NC(=O)[C@H](CCC(=O)O)NC(=O)[C@H](CCC(=O)O)NC(=O)[C@H](CCSC)NC(=O)[C@H](CCC(N)=O)NC(=O)[C@H](CCCCN)NC(=O)[C@H](CO)NC(=O)[C@H](CC(C)C)NC(=O)[C@H](CC(=O)O)NC(=O)[C@H](CO)NC(=O)[C@@H](NC(=O)[C@H](Cc1ccccc1)NC(=O)[C@@H](NC(=O)CNC(=O)[C@H](CCC(=O)O)NC(=O)CNC(=O)[C@@H](N)Cc1cnc[nH]1)[C@@H](C)O)[C@@H](C)O)C(C)C)C(=O)N[C@@H](CCC(N)=O)C(=O)N[C@@H](Cc1c[nH]c2ccccc12)C(=O)N[C@@H](CC(C)C)C(=O)N[C@@H](CCCCN)C(=O)N[C@@H](CC(=O)O)C(=O)NCC(=O)NCC(=O)N1CCC[C@H]1C(=O)N[C@@H](CO)C(=O)N[C@@H](CO)C(=O)NCC(=O)N[C@@H](CCCNC(=N)N)C(=O)N1CCC[C@H]1C(=O)N1CCC[C@H]1C(=O)N1CCC[C@H]1C(=O)N[C@@H](CO)C(=O)O`, the result in test [1], in test [2] and in test [3] was Active.
Regarding `CC[C@H](C)[C@@H]1NC(=O)[C@H](Cc2ccc(O)cc2)NC(=O)[C@H](CC(C)C)NC(=O)[C@H](CCCNC(=N)N)NC(=O)[C@H](C(C)C)NC(=O)[C@@H](NC(=O)[C@H](CCC(=O)O)NC(=O)[C@H](CCC(=O)O)NC(=O)[C@H](CCC(=O)O)NC(=O)[C@H](CCSC)NC(=O)[C@H](CCC(N)=O)NC(=O)[C@H](CCCCN)NC(=O)[C@H](CO)NC(=O)[C@H](CC(C)C)NC(=O)[C@H](CC(=O)O)NC(=O)[C@H](CO)NC(=O)[C@@H](NC(=O)[C@H](Cc2ccccc2)NC(=O)[C@@H](NC(=O)CNC(=O)[C@H](CCC(=O)O)NC(=O)CNC(=O)[C@@H](N)Cc2cnc[nH]2)[C@@H](C)O)[C@@H](C)O)CSSC[C@@H](C(=O)O)NC(=O)[C@@H]2CCCN2C(=O)[C@@H]2CCCN2C(=O)[C@@H]2CCCN2C(=O)[C@H](CCCNC(=N)N)NC(=O)CNC(=O)[C@H](CO)NC(=O)[C@H](CO)NC(=O)[C@@H]2CCCN2C(=O)CNC(=O)CNC(=O)[C@H](CC(=O)O)NC(=O)[C@H](CCCCN)NC(=O)[C@H](CC(C)C)NC(=O)[C@H](Cc2c[nH]c3ccccc23)NC(=O)[C@H](CCC(N)=O)NC1=O` (H-HGEGTFTSDLSKQMEEECVRLYIQWLKDGGPSSGRPPPC-OH; disulfide 18-39), the result with INS-1E was inactive.
